Reference: ChEMBL document CHEMBL1147254, “New bioactive polyphenols from Theobroma grandiflorum ("cupuaçu")” (J Nat Prod, 2003)

Tests used:
[1] = tested on: Radical scavenging activity; test: Antioxidant activity assessed as DPPH radical scavenging activity after 30 mins; format: functional
Procedure, shortened: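 Test samples in DMSO were mixed with a 300 µM ethanolic DPPH solution and incubated at 37 °C.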

HCT-116 = test: Cytotoxicity against human HCT116 cells after 72 hrs by MTT assay; format: functional, cell-based; details: HCT-116, 72 h
Procedure, shortened: (§1)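 About 30 000 cells per well were seeded in 96-well plates, and the medium was replaced once cultures reached 40% confluence.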

SW480 = test: Cytotoxicity against human SW480 cells after 72 hrs by MTT assay; format: functional, cell-based; details: SW480, 72 h; procedure, shortened: as §1

Compound	IC50 [1] [µM]	IC50 (HCT-116) [µM]	IC50 (SW480) [µM]
O=C(O)[C@H]1O[C@@H](Oc2c(O)cc(O)c3c(=O)cc(-c4ccc(O)cc4)oc23)[C@H](O)[C@@H](O)[C@@H]1O	68.1		
COC(=O)[C@H]1O[C@@H](Oc2c(O)cc(O)c3c(=O)cc(-c4ccc(O)cc4)oc23)[C@H](O)[C@@H](O)[C@@H]1O	69.2		
COC(=O)[C@H]1O[C@@H](Oc2c(-c3ccc(O)c(O)c3)oc3cc(O)cc(O)c3c2=O)[C@H](O)[C@@H](O)[C@@H]1O	41.6		
O=C(O)[C@H]1O[C@@H](Oc2c(O)cc(O)c3c(=O)cc(-c4ccc(O)c(O)c4)oc23)[C@H](O)[C@@H](O)[C@@H]1O	58.2		
Oc1cc(O)c2c(c1)O[C@H](c1ccc(O)c(O)c1)[C@H](O)C2 [(-)-EPICATECHIN]	49		
Oc1cc(O)c2c(c1)O[C@H](c1ccc(O)c(O)c1)[C@@H](O)C2 [CIANIDANOL]	49		
O=c1c(O)c(-c2ccc(O)cc2)oc2cc(O)cc(O)c12 [KAEMPFEROL]	89.7		
O=C(O)[C@H]1O[C@@H](Oc2c(-c3ccc(O)c(O)c3)oc3cc(O)cc(O)c3c2=O)[C@H](O)[C@@H](O)[C@@H]1O [QUERCETIN GLUCURONIDE]	44.4		
O=c1c(O)c(-c2ccc(O)c(O)c2)oc2cc(O)cc(O)c12 [QUERCETIN]	39.7		
O=C(O)[C@H]1O[C@@H](Oc2c(O)cc(O)c3c(=O)cc(-c4ccc(O)c(O)c4)oc23)[C@H](O)[C@@H](OS(=O)(=O)O)[C@@H]1O [THEOGRANDIN II]	120	143	125
O=C(O)[C@H]1O[C@@H](Oc2c(O)cc(O)c3c(=O)cc(-c4ccc(O)cc4)oc23)[C@H](O)[C@@H](OS(=O)(=O)O)[C@@H]1O [THEOGRANDIN I]	341	205	164
